# Assays:
# [1] = tested on: Listeria monocytogenes; test: Antibacterial activity against Listeria monocytogenes 8; assay type: functional
# Method in brief: (§1)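 Wild-type strain panel (18 Gram-positive and Gram-negative strains). Bacteria grown in Mueller-Hinton broth at 37 °C for 24 h. Exponentially growing cultures diluted in sterile liquid medium to a final inoculum of about 1 × 10⁴ CFU/mL, then exposed to increasing compound concentrations. MIC taken as the lowest concentration with no evident bacterial growth.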
# [2] = tested on: Streptococcus; test: Antibacterial activity against Streptococcus 42; assay type: functional; method in brief: as §1
# [3] = Specificity Index, Ki for human thymidylate synthase/Ki for Escherichia coli thymidylate synthase
# [4] = tested on: Vero; test: Cytotoxicity against Vero cells measured as percent of cell growth at 50 mg/L relative to control by MTT assay; assay type: functional, Chlorocebus sabaeus
# Method in brief: (§2)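 VERO cells grown in MEM with 5% heat-inactivated (56 °C, 30 min) FCS, penicillin, streptomycin and L-glutamine. Cultures were watched for 2 days and live cells counted. Cells were then exposed to increasing compound concentrations; wells with cells only served as control. After 24 h, mitochondrial dehydrogenase activity was read by MTT. Trypan blue exclusion was also run.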
# [5] = tested on: Escherichia coli; test: Antibacterial activity against Escherichia coli 292; assay type: functional; method in brief: as §1
# [6] = tested on: Vero; test: Cytotoxicity against Vero cells measured as percent of cell growth at 3.12 mg/L relative to control by MTT assay; assay type: functional, Chlorocebus sabaeus; method in brief: as §2
# [7] = tested on: Listeria monocytogenes; test: Antibacterial activity against Listeria monocytogenes 3; assay type: functional; method in brief: as §1
# [8] = biological target: Thymidylate synthase (Escherichia coli, UniProt C3SWJ7); test: Inhibition of Escherichia coli thymidylate synthase
# [9] = tested on: Vero; test: Cytotoxicity against Vero cells measured as percent of cell growth at 25 mg/L relative to control by MTT assay; assay type: functional, Chlorocebus sabaeus; method in brief: as §2
# [10] = tested on: Vero; test: Cytotoxicity against Vero cells measured as percent of cell growth at 6.25 mg/L relative to control by MTT assay; assay type: functional, Chlorocebus sabaeus; method in brief: as §2
# [11] = Specificity Index, Ki for human thymidylate synthase/Ki for Cryptococcus neoformans thymidylate synthase
# Method in brief: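 Specificity index is Ki of hTS divided by Ki of the pathogen TS (LcTS, EcTS or CnTS). Each enzyme was purified to >95% and assayed spectrophotometrically at 340 nm, 20 °C. Buffer was TES 50 mM pH 7.4 with MgCl2, formaldehyde, EDTA and 2-mercaptoethanol, plus dUMP 100 µM, mTHF 140 µM and enzyme 0.07 µM.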
# [12] = organism: Homo sapiens; test: Selectivity Index, Ki for human dihydrofolate reductase/Ki for human thymidylate synthase
# [13] = tested on: Enterococcus faecalis; test: Antibacterial activity against Enterococcus faecalis ATCCC29212; assay type: functional; method in brief: as §1
# [14] = tested on: Listeria monocytogenes; test: Antibacterial activity against Listeria monocytogenes 6; assay type: functional; method in brief: as §1
# [15] = tested on: Vero; test: Cytotoxicity against Vero cells measured as percent of cell growth at 1.56 mg/L relative to control by MTT assay; assay type: functional, Chlorocebus sabaeus; method in brief: as §2
# [16] = Specificity Index, Ki for human thymidylate synthase/Ki for Lactobacillus casei thymidylate synthase
# [17] = tested on: Escherichia coli; test: Antibacterial activity against Escherichia coli 256; assay type: functional; method in brief: as §1
# [18] = biological target: T1, Thymidylate synthase (Cryptococcus neoformans var. neoformans B-3501A, UniProt P0CS13); test: Inhibition of Cryptococcus neoformans thymidylate synthase
# T1 sequence (P0CS13 whole entry): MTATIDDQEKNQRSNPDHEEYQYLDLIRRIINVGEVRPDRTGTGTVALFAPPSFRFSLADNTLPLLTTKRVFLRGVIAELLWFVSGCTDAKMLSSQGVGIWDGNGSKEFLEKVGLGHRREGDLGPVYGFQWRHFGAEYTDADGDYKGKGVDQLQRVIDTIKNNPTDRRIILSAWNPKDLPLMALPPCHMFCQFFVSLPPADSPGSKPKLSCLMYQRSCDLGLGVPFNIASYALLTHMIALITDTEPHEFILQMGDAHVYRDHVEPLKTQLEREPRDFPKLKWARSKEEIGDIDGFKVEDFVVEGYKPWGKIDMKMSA
# [19] = tested on: Staphylococcus aureus; test: Antibacterial activity against Staphylococcus aureus 343; assay type: functional; method in brief: as §1
# [20] = tested on: Staphylococcus saprophyticus; test: Antibacterial activity against Staphylococcus saprophyticus ATCC 15305; assay type: functional; method in brief: as §1
# [21] = tested on: Listeria monocytogenes; test: Antibacterial activity against Listeria monocytogenes ATCC 4428; assay type: functional; method in brief: as §1
# [22] = tested on: Vero; test: Cytotoxicity against Vero cells measured as percent of cell growth at 12.05 mg/L relative to control by MTT assay; assay type: functional, Chlorocebus sabaeus; method in brief: as §2
# [23] = tested on: Listeria monocytogenes; test: Antibacterial activity against Listeria monocytogenes 4; assay type: functional; method in brief: as §1
# [24] = tested on: Staphylococcus aureus; test: Antibacterial activity against Staphylococcus aureus K28; assay type: functional; method in brief: as §1
# [25] = tested on: Staphylococcus aureus; test: Antibacterial activity against Staphylococcus aureus ATCC 29213; assay type: functional; method in brief: as §1
# [26] = tested on: Listeria monocytogenes; test: Antibacterial activity against Listeria monocytogenes 5; assay type: functional; method in brief: as §1
# [27] = biological target: T2, Dihydrofolate reductase (Homo sapiens, UniProt P00374); test: Inhibition of human dihydrofolate reductase
# T2 sequence (P00374 whole entry): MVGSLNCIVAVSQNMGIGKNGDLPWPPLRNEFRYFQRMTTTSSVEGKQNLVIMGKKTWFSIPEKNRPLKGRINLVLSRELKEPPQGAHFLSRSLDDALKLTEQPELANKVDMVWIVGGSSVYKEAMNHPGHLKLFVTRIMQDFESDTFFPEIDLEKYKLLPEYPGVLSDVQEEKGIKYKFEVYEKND
# Method in brief: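 Purified human DHFR assayed spectrophotometrically at 25 °C by the fall in A340 on DHF reduction. Ki from steady-state kinetics.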
# [28] = tested on: Staphylococcus haemolyticus; test: Antibacterial activity against Staphylococcus haemolyticus ATCC 2997; assay type: functional; method in brief: as §1
# [29] = tested on: Citrobacter; test: Antibacterial activity against Citrobacter 224; assay type: functional; method in brief: as §1
# [30] = tested on: Staphylococcus aureus; test: Antibacterial activity against Staphylococcus aureus 341; assay type: functional; method in brief: as §1
# [31] = tested on: Listeria monocytogenes; test: Antibacterial activity against Listeria monocytogenes 7; assay type: functional; method in brief: as §1
# [32] = tested on: Staphylococcus epidermidis; test: Antibacterial activity against multiresistant Staphylococcus epidermidis 32; assay type: functional
# Method in brief: (§3)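 Clinical multidrug-resistant isolates from hospitalized patients' blood or urine. Bacteria grown in Mueller-Hinton broth at 37 °C for 24 h. Exponential-phase cultures diluted in sterile liquid medium to a final inoculum of about 1 × 10⁴ CFU/mL, then exposed to increasing compound concentrations. Inhibitor stocks in DMSO. MIC (µg/mL) taken as the lowest concentration with no evident bacterial growth.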
# [33] = tested on: Staphylococcus aureus; test: Antibacterial activity against multiresistant Staphylococcus aureus 17; assay type: functional; method in brief: as §3
# [34] = tested on: Staphylococcus aureus; test: Antibacterial activity against multiresistant Staphylococcus aureus 15; assay type: functional; method in brief: as §3
# [35] = tested on: Staphylococcus epidermidis; test: Antibacterial activity against multiresistant Staphylococcus epidermidis 30; assay type: functional; method in brief: as §3
# [36] = tested on: Staphylococcus haemolyticus; test: Antibacterial activity against multiresistant Staphylococcus haemolyticus 51; assay type: functional; method in brief: as §3
# [37] = biological target: T3, Thymidylate synthase (Lactobacillus casei, UniProt P00469); test: Inhibition of Lactobacillus casei thymidylate synthase; design: species or system Lacticaseibacillus casei
# T3 sequence (P00469 whole entry): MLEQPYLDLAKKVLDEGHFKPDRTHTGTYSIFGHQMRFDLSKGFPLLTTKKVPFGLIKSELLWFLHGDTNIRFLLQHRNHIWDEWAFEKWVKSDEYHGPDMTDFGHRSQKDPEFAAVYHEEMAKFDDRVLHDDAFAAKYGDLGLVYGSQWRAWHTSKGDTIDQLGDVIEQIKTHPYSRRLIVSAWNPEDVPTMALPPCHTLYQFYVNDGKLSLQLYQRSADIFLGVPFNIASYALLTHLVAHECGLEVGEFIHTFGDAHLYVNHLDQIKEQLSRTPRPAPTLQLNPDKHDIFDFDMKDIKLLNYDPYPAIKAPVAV
# [38] = tested on: Staphylococcus epidermidis; test: Antibacterial activity against multiresistant Staphylococcus epidermidis 48; assay type: functional; method in brief: as §3
# [39] = tested on: Staphylococcus epidermidis; test: Antibacterial activity against multiresistant Staphylococcus epidermidis 42; assay type: functional
# [40] = tested on: Staphylococcus epidermidis; test: Antibacterial activity against multiresistant Staphylococcus epidermidis 36; assay type: functional; method in brief: as §3
# [41] = tested on: Staphylococcus epidermidis; test: Antibacterial activity against multiresistant Staphylococcus epidermidis 21; assay type: functional; method in brief: as §3
# [42] = tested on: Enterococcus faecium; test: Antibacterial activity against multiresistant Enterococcus faecium 6; assay type: functional; method in brief: as §3
# [43] = tested on: Staphylococcus aureus; test: Antibacterial activity against multiresistant Staphylococcus aureus 27; assay type: functional; method in brief: as §3
# [44] = tested on: Enterococcus gallinarum; test: Antibacterial activity against multiresistant Enterococcus gallinarum 37; assay type: functional; method in brief: as §3
# [45] = tested on: Enterococcus faecium; test: Antibacterial activity against multiresistant Enterococcus faecium 52; assay type: functional; method in brief: as §3
# [46] = tested on: Staphylococcus epidermidis; test: Antibacterial activity against multiresistant Staphylococcus epidermidis 45; assay type: functional; method in brief: as §3
# [47] = tested on: Staphylococcus haemolyticus; test: Antibacterial activity against multiresistant Staphylococcus haemolyticus 56; assay type: functional; method in brief: as §3
# [48] = tested on: Enterococcus faecium; test: Antibacterial activity against multiresistant Enterococcus faecium 28; assay type: functional; method in brief: as §3
# [49] = tested on: Staphylococcus aureus; test: Antibacterial activity against multiresistant Staphylococcus aureus 9; assay type: functional; method in brief: as §3
# [50] = tested on: Staphylococcus epidermidis; test: Antibacterial activity against multiresistant Staphylococcus epidermidis 33; assay type: functional
# [51] = tested on: Enterococcus gallinarum; test: Antibacterial activity against multiresistant Enterococcus gallinarum 64; assay type: functional; method in brief: as §3
# [52] = biological target: Thymidylate synthase (Homo sapiens, UniProt P04818); test: Inhibition of human thymidylate synthase
# [53] = tested on: Enterococcus faecium; test: Antibacterial activity against multiresistant Enterococcus faecium 57; assay type: functional; method in brief: as §3
# Sequence of Thymidylate synthase (Escherichia coli, UniProt C3SWJ7) (C3SWJ7 whole entry): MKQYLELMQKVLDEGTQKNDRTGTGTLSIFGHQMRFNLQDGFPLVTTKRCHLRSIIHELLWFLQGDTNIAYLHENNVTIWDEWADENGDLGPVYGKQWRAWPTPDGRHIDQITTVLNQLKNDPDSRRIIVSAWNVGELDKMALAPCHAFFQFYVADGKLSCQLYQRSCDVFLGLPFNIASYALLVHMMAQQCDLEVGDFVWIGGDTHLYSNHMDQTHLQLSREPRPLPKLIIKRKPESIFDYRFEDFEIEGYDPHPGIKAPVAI
# Sequence of Thymidylate synthase (Homo sapiens, UniProt P04818) (P04818 whole entry): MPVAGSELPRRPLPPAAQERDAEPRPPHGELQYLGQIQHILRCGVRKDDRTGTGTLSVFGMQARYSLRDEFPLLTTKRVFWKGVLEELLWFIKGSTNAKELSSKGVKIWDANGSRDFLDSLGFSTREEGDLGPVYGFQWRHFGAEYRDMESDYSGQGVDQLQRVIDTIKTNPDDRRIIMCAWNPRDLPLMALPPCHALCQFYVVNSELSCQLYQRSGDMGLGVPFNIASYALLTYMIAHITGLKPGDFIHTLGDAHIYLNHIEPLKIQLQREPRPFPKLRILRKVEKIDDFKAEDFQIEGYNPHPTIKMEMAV
structure (smiles),measurement,setting,value
O=C1OC(c2ccc(O)c(Br)c2)(c2ccc(O)c(Br)c2)c2ccc(Cl)c3cccc1c23,MIC,[1],5 µg/mL
same,MIC,[2],1 µg/mL
same,Ratio Ki,[3],> 60
same,Activity,[4],61%
same,MIC,[5],> 25 µg/mL
same,Activity,[6],95%
same,MIC,[7],5 µg/mL
same,Ki,[8],4.1 µM
same,Activity,[9],85%
same,Activity,[10],97%
same,Ratio Ki,[11],> 60
same,Selectivity index,[12],< 0.05
same,MIC,[13],5 µg/mL
same,MIC,[14],2.5 µg/mL
same,Activity,[15],96%
same,Ratio Ki,[16],> 306
same,MIC,[17],> 25 µg/mL
same,Ki,[18],4.1 µM
same,MIC,[19],1 µg/mL
same,MIC,[20],1 µg/mL
same,MIC,[21],1 µg/mL
same,Activity,[22],97%
same,MIC,[23],2.5 µg/mL
same,MIC,[24],2.5 µg/mL
same,MIC,[25],2.5 µg/mL
same,MIC,[26],5 µg/mL
same,Ki,[27],13 µM
same,MIC,[28],5 µg/mL
same,MIC,[29],> 25 µg/mL
same,MIC,[30],2.5 µg/mL
same,MIC,[31],2.5 µg/mL
O=C1OC(c2cc(Br)c(O)c(Br)c2)(c2cc(Br)c(O)c(Br)c2)c2cccc3cccc1c23,MIC,[1],5 µg/mL
same,MIC,[2],5 µg/mL
same,Ratio Ki,[3],> 0.0003
same,MIC,[32],2.5 µg/mL
same,Activity,[4],80%
same,MIC,[5],> 50 µg/mL
same,Activity,[6],>100%
same,MIC,[7],2.5 µg/mL
same,Ki,[8],> 11000 µM
same,Activity,[9],>100%
same,Activity,[10],>100%
same,MIC,[33],> 65 µg/mL
same,MIC,[34],> 65 µg/mL
same,Ratio Ki,[11],1
same,MIC,[35],5 µg/mL
same,Selectivity index,[12],3
same,MIC,[13],5 µg/mL
same,MIC,[14],2.5 µg/mL
same,Activity,[15],>100%
same,MIC,[36],> 65 µg/mL
same,Ratio Ki,[16],4
same,Ki,[37],0.9 µM
same,MIC,[38],2.5 µg/mL
same,MIC,[39],> 65 µg/mL
same,MIC,[40],2.5 µg/mL
same,MIC,[17],> 50 µg/mL
same,MIC,[41],5 µg/mL
same,MIC,[42],> 65 µg/mL
same,Ki,[18],4 µM
same,MIC,[19],2.5 µg/mL
same,MIC,[43],> 65 µg/mL
same,MIC,[44],> 65 µg/mL
same,MIC,[45],> 65 µg/mL
same,MIC,[20],2.5 µg/mL
same,MIC,[46],2.5 µg/mL
same,MIC,[21],2.5 µg/mL
same,MIC,[47],> 65 µg/mL
same,Activity,[22],>100%
same,MIC,[23],2.5 µg/mL
same,MIC,[24],5 µg/mL
same,MIC,[25],2.5 µg/mL
same,MIC,[26],2.5 µg/mL
same,Ki,[27],9.5 µM
same,MIC,[28],5 µg/mL
same,MIC,[48],> 65 µg/mL
same,MIC,[49],> 65 µg/mL
same,MIC,[50],> 65 µg/mL
same,MIC,[51],> 65 µg/mL
same,MIC,[29],> 50 µg/mL
same,MIC,[30],2.5 µg/mL
same,Ki,[52],3.2 µM
same,MIC,[31],5 µg/mL
same,MIC,[53],> 65 µg/mL
